# Assay results published in PubChem BioAssay AID1747 (Sanford-Burnham Center for Chemical Genomics, 2009).
# Test system: MDA-MB-435 + TRAIL, ATPlite cytotoxicity, 24 h
# Experiment: TRAIL sensitizers in resistant cancer line – cell-based, MDA-MB-435, ATPlite luminescence, 24 h, confirmation (AID 1747)
# Conditions: stronger effect = higher value; for cytotoxicity: compound alone, no TRAIL
# How it was run: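 Assay system: TRAIL-resistant human MDA-MB-435 cancer cells; Reagent: TRAIL, 30 ng/mL; Doses: compound 1.25–5 µM final; Timing: 24 h cell growth, 4 h compound pretreatment, 24 h TRAIL exposure; Signal: ATPlite luminescence reporting cellular ATP content.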
# [1] = compound plus TRAIL, at 1.25 µM
Structure (SMILES),cytotoxicity with TRAIL (at 5 µM),cytotoxicity (at 5 µM),cytotoxicity with TRAIL [1],"cytotoxicity with TRAIL (compound plus TRAIL, at 2.5 µM)"
CSc1nc(-c2ccccc2)nc(C(Cl)Cl)n1,82%,0%,44%,58%
CCSc1nc(-c2ccccc2)nc(C(Cl)Cl)n1,73%,0%,28%,45%
CSc1nc(-c2ccc(C)cc2)nc(C(Cl)Cl)n1,71%,0%,43%,60%
